# The list is not random: actives were taken first. Their share in the collection is about 3.7%.
# TAAR1 ag: agonists of human TAAR1; Q96RJ0; CHO RD-HGA16 TAAR1, Fluo-8 calcium fluorescence; vehicle wells 0%, saturating PEA agonist 100%; activation, % at 3 µM; actives 0.99% (n = 360,000);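 active = activation above the mean activation of all test compounds in the run plus 3 SD, cut at about 38% in these data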
# Target sequence (Q96RJ0 whole entry, looked up): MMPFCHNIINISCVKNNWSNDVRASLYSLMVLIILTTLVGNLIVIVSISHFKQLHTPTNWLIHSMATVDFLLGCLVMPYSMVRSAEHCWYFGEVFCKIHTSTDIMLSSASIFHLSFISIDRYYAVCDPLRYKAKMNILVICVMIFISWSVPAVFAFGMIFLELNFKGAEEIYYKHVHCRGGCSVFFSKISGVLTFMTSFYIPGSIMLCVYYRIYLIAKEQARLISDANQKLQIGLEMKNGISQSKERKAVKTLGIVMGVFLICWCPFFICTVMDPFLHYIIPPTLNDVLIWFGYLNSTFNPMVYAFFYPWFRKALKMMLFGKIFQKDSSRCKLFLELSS
#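 Assay system: CHO-derived RD-HGA16 cells with stable Gα16 and human TAAR1; timing: 17-24 h seeding, 75 min 37 °C dye, 30 min RT; read-out: % activation from peak over basal fluorescence ratio, DMSO-to-PEA scaled; measured by: kinetic Fluo-8 calcium fluorescence; benchmarks: low control DMSO, high control PEA (EC100); doses: 3 µM single concentration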
# TAAR1 antagonist: human TAAR1 antagonism | CHO RD-HGA16 TAAR1, Fluo-8 calcium fluorescence, antagonist | inhibition, % at 3 µM | actives 1.5% (n = 360,000) | AID 624466;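 active = inhibition above a per-plate cutoff, the mean inhibition of test compounds on that plate plus 3 SD, cut at about 49% in these data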
#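 Material: RD-HGA16 CHO cells with stable hTAAR1 and Gα16; Dosing: single nominal final test compound concentration of 3 µM; Schedule: seeding 17-24 h prior, 75-min 37 °C, 30-min RT dye loading; Detection: kinetic Fluo-8 calcium fluorescence measurement; Measure: % inhibition from peak post-agonist over basal fluorescence ratio; Benchmarks: vehicle and agonist controls.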
# NS3 helicase inh: inhibitors of Hepatitis C virus NS3 helicase; actives 0.56% (n = 290,000); AID 1800; inhibition, % at 10.9 µM; NS3 helicase DNA unwinding, Cy5 molecular beacon fluorescence;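 active = inhibition above the mean of all tested compounds plus 3 SD, set per campaign, cut at about 35% in these data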
#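 Compound dosing – single dose, 10.9 µM nominal final, DMSO 0.8% final · System – NS3 helicase fragment of HCV · Buffer or medium – MOPS pH 6.5, MgCl2, DTT, Tween20, BSA · Signal – Cy5 beacon fluorescence read at start and 1 h · Also added – annealed dual-labelled DNA beacon duplex, ATP-started · Schedule – 1 h at 25 °C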
# rCAG RNA binder: r(CAG) repeat RNA binding; TO-PRO-1 dye displacement fluorescence; inhibition, % at 3 µM; AID 651821; actives 1.3% (n = 370,000);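 active = inhibition above the plate cutoff, the mean of all test compounds on that plate plus 3 SD, cut at about 35% in these data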;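 note: higher means more dye released from RNA so lower well fluorescence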
# core dimer inh: blocks dimerization of HCV core protein. TR-FRET GST/Flag-core106 dimerization, 1536-well. inhibition, % at 5 µM. actives 0.33% (n = 300,000). AID 1899;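 active = inhibition above the mean of all tested compounds plus 3 SD, set per screening campaign, cut at about 45% in these data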
#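 Assay system: GST-tagged and Flag-tagged HCV core protein residues 1-106 / Times: compound-protein-antibody incubation 4 h at 22.5 °C / Signal: time-resolved FRET, ex 340 nm, em 617 and 671 nm / Evaluation: % inhibition based on acceptor/donor emission ratio / Benchmarks: wells lacking GST-core106 and wells with excess unlabelled core106 / Repeats: singlicate, one well per compound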
# Hits are given with their value; – = inactive; · = no result given.
SMILES,TAAR1 ag,TAAR1 antagonist,NS3 helicase inh,rCAG RNA binder,core dimer inh
CN(C)S(=O)(=O)c1cccc(C(=O)OCC(=O)Nc2sccc2C(N)=O)c1,41.4,74.8,–,–,–
COc1cc(/C=N/N=C2/NC(=O)C(c3ccccc3)S2)ccc1O (stereo not drawn),–,–,–,–,–
COC(=O)c1sccc1NC(=O)Nc1ccc(C)c(C)c1,–,–,–,–,·
O=C(CSc1nc2cc(Cl)ccc2s1)NC(=O)NCc1ccco1,–,–,–,–,57
Cc1ccc(C(=O)N2N=C(c3cccc(NS(C)(=O)=O)c3)CC2c2cccs2)cc1 (stereo not drawn),–,51.1,–,–,–
CN(C)C(CNC(=O)c1ccc(C2SCCS2)cc1)c1ccccc1 (stereo not drawn),38.2,–,–,–,–
COc1ccc(N2C(=O)/C(=C\c3ccco3)N=C2SCC(=O)NC(C)(C)C)cc1Cl,–,–,–,–,–
CCc1nnc(NS(=O)(=O)c2ccc(NC(=O)COc3ccc4ccccc4c3)cc2)s1,–,–,–,–,–
CCC(C)(C)NC(=O)C(c1ccc(F)cc1)N(Cc1ccco1)C(=O)c1snc(C(N)=O)c1N (stereo not drawn),–,–,–,–,–
Cc1c(C(=O)NC(=S)Nc2ccc(NC(=O)c3cccs3)cc2)cccc1[N+](=O)[O-],–,68,–,–,–
Cc1cccc(OCC(=O)OCC(=O)Nc2sccc2C(N)=O)c1,–,55.5,·,–,·
COc1ccc(N=C2Sc3ccccc3[C@@H]3C[C@H]4[C@H](CON4C)CN23)c(OC)c1,–,–,·,–,·
COc1ccc(Cc2nnc(NC(=O)Nc3ccc(F)cc3)s2)cc1,–,–,–,–,–
O=C(Nc1ccc(N=Nc2ccccc2)cc1)c1ccccc1Cl,–,49.0,–,–,–
CCCCNC(=O)C[C@H]1C[C@@]2(C(=O)OCC)CCCC3=C2N(CCC3)C1=O,·,·,·,–,·
CCCCN(C)C(=O)CNc1nnnn1-c1ccccc1,·,·,·,–,·
O=C(CSc1ncccc1C(=O)O)NCCC1=CCCCC1,95.7,77.1,–,–,–
C/C=C/C(=O)N1CCc2cc(S(=O)(=O)N(C)Cc3ccco3)ccc21,·,·,·,–,·
Cc1ccc(N2C(=O)C3C4C=CC(CC4)C3C2=O)cc1[N+](=O)[O-] (stereo not drawn),–,–,–,–,–
COC(=O)[C@]12CCCCC=C1N(Cc1ccc3c(c1)OCO3)C(=O)[C@H](CC(=O)N1CCCC1)C2,–,53.6,·,–,·
OC1CCC(Nc2ccn3nc(-c4cccc(OCc5ccccc5)c4)cc3n2)CC1 (stereo not drawn),–,52.8,·,–,·
CC(C)C(=O)OCCCN1C(=O)CCC12CCC(c1ccccc1)CC2 (stereo not drawn),·,·,·,–,·
O=C(NC1CCCCN(Cc2cccc(Cl)c2)C1=O)C1CCCCC1 (stereo not drawn),·,·,·,–,·
O=C(Nc1ccncc1)c1ccc2c(c1)S(=O)(=O)c1ccccc1C2=O,37.9,52.3,–,–,–
CCOc1cc(N(CC)CC)ccc1/C=C(/C#N)c1nc2ccccc2[nH]1,48.3,91.8,–,–,–
SMILES,TAAR1 ag,TAAR1 antagonist,NS3 helicase inh,rCAG RNA binder,core dimer inh
CN(C)c1cccc(/C=C2\CC3(OC(=O)c4ccc(F)cc4)CCCN2C3)c1 (stereo not drawn),·,·,·,–,·
Cc1cccc(-c2cc3nc(C)cc(C)n3n2)c1,–,–,–,–,–
COC(=O)[C@]12CCCCC=C1N(Cc1ccc(OC)cc1)C(=O)[C@@H]2CC(=O)N1CCC(c2ccccc2)CC1,·,·,·,–,·
O=C(NC1CCCC1)C1CCN(S(=O)(=O)c2ccc3[nH]c(=O)oc3c2)CC1,·,·,·,–,·
Cc1ccc(-c2cc(C(=O)N3CCN(c4ccc(F)cc4)CC3)c3ccccc3n2)o1,–,–,–,–,49
COc1cccc(NC(=S)N2CCc3cc(OC)c(OC)cc3C2)c1,–,–,–,–,–
CCCNC(=O)Cn1c(=O)/c(=C\c2ccc(-c3cccc([N+](=O)[O-])c3)o2)s/c1=C\C(=O)C(C)(C)C,–,–,–,–,57
CNC[C@H](Cc1ccccc1)NC[C@@H](Cc1cccc2ccccc12)NCCc1ccc(C)cc1,43,50,–,–,–
CCOc1cccc2sc(N(CCCN(C)C)C(=O)c3ccc(S(=O)(=O)N(CC)Cc4ccccc4)cc3)nc12,–,55.0,–,–,–
FC(F)(F)c1nc(-c2cccs2)ncc1-c1nnnn1-c1ccc(Cl)cc1,–,59,–,–,–
O=[N+]([O-])c1ccc(NC(=S)NCCc2ccc(Cl)cc2)cc1,–,56.8,–,–,–
COc1cc(NC(=O)C2CCCN(S(=O)(=O)c3cc(OC)ccc3OC)C2)cc(OC)c1 (stereo not drawn),·,·,·,–,·
CCc1cc2cc3c(cc2nc1SCC(=O)Nc1cc(C)on1)OCO3,–,–,–,–,111
CCOC(=O)[C@@]12CN(C(=O)OC(C)(C)C)CC=C1N(Cc1ccc(OC)cc1)C(=O)[C@H]2CC(=O)NCC1CCCCC1,·,·,·,–,·
C=CCNc1nc(-c2sc(NC(=O)C(C)(C)C)nc2C)c(-n2cc(-c3ccccc3)nn2)s1,–,61.1,·,–,·
OC1(c2cccc(C(F)(F)F)c2)CCN(c2ncnc3c2[nH]c2ccc(F)cc23)CC1,–,60.4,–,–,·
CC(C)C(=O)Nc1ccc(N2CCOCC2)c(S(=O)(=O)Nc2ccccc2Cl)c1,–,52.8,·,–,·
CCc1cc(Cn2nc(-c3ccccc3)cc2C(=O)NCc2cccs2)on1,–,63.2,·,–,–
COc1ccc(-c2cnc(SCC(=O)Nc3ccc4c(c3)OCO4)n2Cc2ccco2)cc1,–,51.1,–,–,·
CC(=O)N(CCC(c1ccccc1)c1ccco1)Cc1cccs1 (stereo not drawn),–,–,–,–,–
Nc1ccc2nc3c(=O)n(C4CCCCC4)c(=O)[nH]c3nc2c1,88.0,–,–,–,–
C=CC(=O)NC1CCCCN(CCC)C1=O (stereo not drawn),–,–,·,–,·
COC(=O)C1=C(C)N(c2cccc(C)c2)C(=O)/C1=C\c1cccs1,48,–,–,–,–
CCOC(=O)c1c(C)[nH]c(C)c1S(=O)(=O)NCCc1cccs1,40.5,–,–,–,–
O=C1CC(SC(=NCc2ccc3c(c2)OCO3)Nc2ccccc2)C(=O)N1c1ccccc1 (stereo not drawn),–,–,–,–,–
SMILES,TAAR1 ag,TAAR1 antagonist,NS3 helicase inh,rCAG RNA binder,core dimer inh
O=C(NCc1ccccc1)c1cc(-c2ccco2)on1,–,–,–,–,–
Cc1nn(CCC(=O)NNC(=O)Nc2ccccc2)c(C)c1[N+](=O)[O-],·,·,·,–,·
CC(C)CNc1ncnc2c1ncn2[C@H]1CN(Cc2ccc(Cl)cc2)C[C@@H](CO)O1,–,–,·,–,·
O=P(CCCCCCCCCP(=O)(c1ccccc1)c1ccccc1)(c1ccccc1)c1ccccc1,–,90.1,–,–,–
CCOC(=O)c1cc(C(=O)OCC)c(=O)[nH]c1SCc1ccccc1,40.8,–,–,–,–
O=C(C1CCN(c2cncnc2)CC1)N1CCOCC1,·,·,·,–,·

# Compound activity (PubChem)
